Results published in ChEMBL document CHEMBL3217692, “Synthesis and cytotoxicity evaluation of novel pyrido[3,4-d]pyrimidine derivatives as potential anticancer agents” (2012).

Assays:
Format in all cases: functional
[1] = test system: SK-OV-3; assay: Cytotoxicity against human SKOV3 cells assessed as cell growth at 10 uM after 48 hrs by sulforhodamine B assay relative to control; details: SK-OV-3, 48 h, read-out: Activity
Method in brief: (§1)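 Adherent cells were grown in RPMI 1640 with 5% FBS and 2 mM L-glutamine, seeded at 5000–40 000 cells/well by doubling time, and held 24 h at 37 °C, 5% CO2 before drug. Time-zero plates were TCA-fixed. Compound in DMSO, single dose 10 μM, 48 h. Cells were fixed with cold TCA (final 10%, 60 min, 4 °C) and stained with 0.4% SRB. Bound dye was dissolved in 10 mM Tris base and read at 515 nm. Percent growth was derived from time-zero, control and treated absorbances.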

[2] = Cytotoxicity against human NCI-ADR-RES cells assessed as cell growth at 10 uM after 48 hrs by sulforhodamine B assay relative to control; details: read-out: Activity; method in brief: as §1
[3] = Cytotoxicity against human OVCAR8 cells assessed as cell growth at 10 uM after 48 hrs by sulforhodamine B assay relative to control; details: OVCAR-8, 48 h, read-out: Activity; method in brief: as §1
[4] = Cytotoxicity against human OVCAR5 cells assessed as cell growth at 10 uM after 48 hrs by sulforhodamine B assay relative to control; details: OVCAR-5, 48 h, read-out: Activity; method in brief: as §1
[5] = Cytotoxicity against human OVCAR3 cells assessed as cell growth at 10 uM after 48 hrs by sulforhodamine B assay relative to control; details: OVCAR-3, 48 h, read-out: Activity; method in brief: as §1
[6] = test system: IGROV-1; assay: Cytotoxicity against human IGROV1 cells assessed as cell growth at 10 uM after 48 hrs by sulforhodamine B assay relative to control; details: IGROV-1, 48 h, read-out: Activity; method in brief: as §1
[7] = test system: MDA-MB-435; assay: Cytotoxicity against human MDA-MB-435 cells assessed as cell growth at 10 uM after 48 hrs by sulforhodamine B assay relative to control; details: MDA-MB-435, 48 h, read-out: Activity; method in brief: as §1
[8] = test system: Malme-3M; assay: Cytotoxicity against human MALME-3M cells assessed as cell growth at 10 uM after 48 hrs by sulforhodamine B assay relative to control; details: read-out: Activity; method in brief: as §1
[9] = test system: LOX IMVI; assay: Cytotoxicity against human LOXIMVI cells assessed as cell growth at 10 uM after 48 hrs by sulforhodamine B assay relative to control; details: read-out: Activity; method in brief: as §1
[10] = test system: SNB-75; assay: Cytotoxicity against human SNB75 cells assessed as cell growth at 10 uM after 48 hrs by sulforhodamine B assay relative to control; details: SNB-75, 48 h, read-out: Activity; method in brief: as §1
[11] = test system: SNB-19; assay: Cytotoxicity against human SNB19 cells assessed as cell growth at 10 uM after 48 hrs by sulforhodamine B assay relative to control; details: SNB-19, 48 h, read-out: Activity; method in brief: as §1
[12] = test system: SF-539; assay: Cytotoxicity against human SF539 cells assessed as cell growth at 10 uM after 48 hrs by sulforhodamine B assay relative to control; details: SF-539, 48 h, read-out: Activity; method in brief: as §1
[13] = test system: SW-620; assay: Cytotoxicity against human SW620 cells assessed as cell growth at 10 uM after 48 hrs by sulforhodamine B assay relative to control; details: SW-620, 48 h, read-out: Activity; method in brief: as §1
[14] = Cytotoxicity against human HCT15 cells assessed as cell growth at 10 uM after 48 hrs by sulforhodamine B assay relative to control; details: HCT-15, 48 h, read-out: Activity; method in brief: as §1
[15] = test system: HCT-116; assay: Cytotoxicity against human HCT116 cells assessed as cell growth at 10 uM after 48 hrs by sulforhodamine B assay relative to control; details: HCT-116, 48 h, read-out: Activity; method in brief: as §1
[16] = test system: HOP-62; assay: Cytotoxicity against human HOP62 cells assessed as cell growth at 10 uM after 48 hrs by sulforhodamine B assay relative to control; details: HOP-62, 48 h, read-out: Activity; method in brief: as §1
[17] = test system: RPMI-8226; assay: Cytotoxicity against human RPMI8226 cells assessed as cell growth at 10 uM after 48 hrs by sulforhodamine B assay relative to control; details: RPMI-8226, 48 h, read-out: Activity
Method in brief: (§2)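 Suspension lines were cultured in RPMI 1640 with 5% FBS and 2 mM L-glutamine, plated at 5000–40 000 cells/well and preincubated 24 h (37 °C, 5% CO2). Compound in DMSO was given at a single 10 μM dose for 48 h. Settled cells were fixed with 80% TCA (final 16%), then stained with SRB and read at 515 nm. Growth percentage was taken relative to time-zero and untreated control absorbances.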

[18] = test system: K562; assay: Cytotoxicity against human K562 cells assessed as cell growth at 10 uM after 48 hrs by sulforhodamine B assay relative to control; details: K562, 48 h, read-out: Activity; method in brief: as §2
[19] = test system: HL-60(TB); assay: Cytotoxicity against human HL-60(TB) cells assessed as cell growth at 10 uM after 48 hrs by sulforhodamine B assay relative to control; details: HL-60, 48 h, read-out: Activity
Method in brief: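 Suspension line grown in RPMI 1640 with 5% FBS and 2 mM L-glutamine, plated at 5000–40 000 cells/well and preincubated 24 h at 37 °C, 5% CO2. Time-zero plates fixed at dosing. Single 10 μM dose in DMSO for 48 h. Settled cells fixed with TCA (final 16%), then stained with 0.4% SRB, solubilised in 10 mM Tris and read at 515 nm. Growth percentage calculated against time-zero and untreated control.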

[20] = test system: 786-0; assay: Cytotoxicity against human 786-0 cells assessed as cell growth at 10 uM after 48 hrs by sulforhodamine B assay relative to control; details: 786-0, 48 h, read-out: Activity; method in brief: as §1
[21] = test system: CAKI-1; assay: Cytotoxicity against human CAKI-1 cells assessed as cell growth at 10 uM after 48 hrs by sulforhodamine B assay relative to control; details: CAKI-1, 48 h, read-out: Activity; method in brief: as §1
[22] = test system: SN12C; assay: Cytotoxicity against human SN12C cells assessed as cell growth at 10 uM after 48 hrs by sulforhodamine B assay relative to control; details: read-out: Activity; method in brief: as §1
[23] = test system: TK-10; assay: Cytotoxicity against human TK10 cells assessed as cell growth at 10 uM after 48 hrs by sulforhodamine B assay relative to control; details: TK-10, 48 h, read-out: Activity
Method in brief: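 NCI-60 single-dose screen. Cells were grown in RPMI 1640 with 5% FBS and 2 mM L-glutamine, seeded at 5000–40 000 cells/well according to doubling time, and pre-incubated 24 h at 37 °C, 5% CO2. Time-zero plates were TCA-fixed at dosing. Compound in DMSO was given at 10 μM for 48 h. Cells were then fixed in cold TCA, stained with 0.4% SRB, solubilised in 10 mM Tris base and read at 515 nm. Growth % was calculated from time-zero, control and treated absorbances.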

[24] = test system: DU-145; assay: Cytotoxicity against human DU145 cells assessed as cell growth at 10 uM after 48 hrs by sulforhodamine B assay relative to control; details: DU-145, 48 h, read-out: Activity; method in brief: as §1
[25] = test system: T47D; assay: Cytotoxicity against human T47D cells assessed as cell growth at 10 uM after 48 hrs by sulforhodamine B assay relative to control; details: read-out: Activity; method in brief: as §1
[26] = test system: NCI-H226; assay: Cytotoxicity against human NCI-H226 cells assessed as cell growth at 10 uM after 48 hrs by sulforhodamine B assay relative to control; details: NCI-H226, 48 h, read-out: Activity; method in brief: as §1

Question: For `COc1nccc2c(-c3cccc(F)c3)nc(N)nc12`, which growth at 10 µM [1] is on record?
Answer: 105%

Question: What about the growth at 10 µM [2] of the same molecule?
Answer: 110%

Question: And the growth at 10 µM [3]?
Answer: 85.6%

Question: What about the growth at 10 µM [4] of the same molecule?
Answer: 96%

Question: What about the growth at 10 µM [5] of the same molecule?
Answer: 107%

Question: What about the growth at 10 µM [6] of the same molecule?
Answer: 117%

Question: What about the growth at 10 µM [7] of the same molecule?
Answer: 118%

Question: And the growth at 10 µM [8]?
Answer: 115%

Question: What about the growth at 10 µM [9] of the same molecule?
Answer: 101%

Question: And the growth at 10 µM [10]?
Answer: 91.1%

Question: What about the growth at 10 µM [11] of the same molecule?
Answer: 107%

Question: What about the growth at 10 µM [12] of the same molecule?
Answer: 97.2%

Question: And the growth at 10 µM [13]?
Answer: 112%

Question: What about the growth at 10 µM [14] of the same molecule?
Answer: 95%

Question: And the growth at 10 µM [15]?
Answer: 104%

Question: And the growth at 10 µM [16]?
Answer: 104%

Question: What about the growth at 10 µM [17] of the same molecule?
Answer: 107%

Question: And the growth at 10 µM [18]?
Answer: 95.2%

Question: What about the growth at 10 µM [19] of the same molecule?
Answer: 92.5%

Question: What about the growth at 10 µM [20] of the same molecule?
Answer: 100%

Question: And the growth at 10 µM [21]?
Answer: 104%

Question: What about the growth at 10 µM [22] of the same molecule?
Answer: 115%

Question: What about the growth at 10 µM [23] of the same molecule?
Answer: 101%

Question: And the growth at 10 µM [24]?
Answer: 110%

Question: And the growth at 10 µM [25]?
Answer: 93.5%

Question: And the growth at 10 µM [26]?
Answer: 98.2%
